Values joined by “and” are separate entries in the source; they are usually repeats but may differ in a detail not shown here. Identical values can stand only once. “Also recorded” adds a separate entry of the source. Like-named read-outs stand apart in the source and are kept apart here.
How the values were obtained:
[1] = tested on: U251 xenografts injected into the hind limb; details: cited from earlier work
[2] = cited from earlier work
human tumor cell lines = details: wide variety of human tumor cell lines; reported range; cited from earlier work
[3] = format: in vivo, rhesus monkeys (Macaca mulatta); details: single oral dose 7 mg/kg; for Cl: plasma clearance
Outline: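 Single 7 mg/kg oral dose by nasogastric tube under ketamine sedation to three adult male rhesus monkeys (10.5–14.7 kg) fitted with central venous ports. Blood sampled at 0–10, 24 and 48 h, then on days 0–64; plasma held at –80 °C. Total drug by HPLC/MS/MS after acetonitrile precipitation with miltefosine internal standard; standards 0.001–10 µg/ml; LLOQ 1 ng/ml. Non-compartmental: observed Cmax/Tmax, trapezoidal AUC0–inf, t1/2 = 0.693/k, Cl = dose/AUC0–inf.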

[4] = adult patients with solid tumors, cited from earlier work
glioma cell lines = details: cited from earlier work
[5] = tested on: mouse model of DIPG in which the PI3Kinase/Akt pathway is activated; details: genetically engineered mouse model of DIPG; cited from earlier work
[6] = format: in vivo, rhesus monkeys (Macaca mulatta)
Outline: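 Three adult male rhesus monkeys with an implanted fourth-ventricular CSF catheter/reservoir, sedated with ketamine (10 mg/kg IM), then given a single 7 mg/kg oral dose by nasogastric tube. CSF (0.3 ml) sampled at 0–10, 24 and 48 h, then in a repeat study on days 0–64. Total drug by HPLC/MS/MS (LLOQ 0.1 ng/ml). Non-compartmental analysis: observed Cmax; trapezoidal AUC0–inf; t1/2 = 0.693/terminal rate constant; penetration = CSF/plasma AUC0–inf.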

[7] = CSF, individual NHP, single oral dose 7 mg/kg, 7 mg/kg

## CCCCCCCCCCCCCCCCCCOP(=O)([O-])OC1CC[N+](C)(C)CC1 [Perifosine]
[1]
  activity in vivo in mice bearing U251 xenografts: demonstrated activity
[2]
  tolerability in early phase clinical trials: relatively well tolerated
[2]; renal cell carcinoma, sarcoma and Waldenstroms macroglobulinemia, Phase I and Phase II
  single-agent responses in patients: single-agent objective responses have been reported
Human tumor cell lines
  IC.50: .09 to 9.2 µg/mL
[3]; individual NHP, 7 mg/kg
  Cl: 77.6 mL/h and 36.5 mL/h and 63.3 mL/h
[3]; mean (range) of 3 NHP
  Cl: 59.1 mL/h
[3]; plasma terminal half-life, individual NHP, 7 mg/kg
  T 1/2: 193 h and 170 h
[3]; plasma, individual NHP, T = 0 to infinity, 7 mg/kg
  AUC: 2139 µg·h/mL and 1137 µg·h/mL
[3]; plasma, individual NHP, sampling to 64 days, 7 mg/kg
  Cmax: 8800 ng/mL and 5300 ng/mL
[3]; plasma
  time plasma concentrations remained >1 µM: > 28 days
[4]; 50–350 mg/day orally for 3 weeks
  terminal half-life in humans: 105 h
[4]; oral dose
  plasma half-lives: 80 to 116 h
  time of peak plasma concentrations: 8 to 24 h
Glioma cell lines
  activity in vitro against glioma cell lines: demonstrated activity
[5]
  activity in mouse model of pontine glioma: absent activity; also recorded: lacked activity; also recorded: no activity was observed
[6]; CSF terminal half-life, individual NHP, single oral dose 7 mg/kg, 7 mg/kg
  t 1/2: 146 h and 277 h and 350 h
[6]; [7]
  Cmax: 1.85 ng/mL and 4.39 ng/mL and 4.57 ng/mL
  Tmax: 63.6 h and 235.3 h and 235.4 h
[6]; CSF, individual NHP, single oral dose 7 mg/kg, T = 0 to infinity, 7 mg/kg
  AUC: 1.031 µg·h/mL and 3.44 µg·h/mL and 2.89 µg·h/mL
[6]; CSF, mean of 3 NHP, single oral dose 7 mg/kg, molar equivalent
  maximum measured CSF concentration: 7.8 nM
[6]; CSF, median (range) of 3 NHP, single oral dose 7 mg/kg
  CSF AUC: 6358 (2266–7568) nM/h
[6]; CSF, oral 7.0 mg/kg, collection up to 48 h, 7 mg/kg
  Cmax in the CSF in initial experiments: had not been reached by 48 h; also recorded: has not been reached by 48 h
[6]; CSF, single oral dose 7 mg/kg, 7 mg/kg
  time to maximum CSF concentration: > 7 days and 7 days
[6]; male, rhesus monkey, CSF, po, 7 mg/kg
  Kp: 0.0016
[6]; mean of 3 NHP, single oral dose 7 mg/kg
  AUCCSF:AUCPl (ratio of CSF to plasma exposure): .0016
[6]; plasma and CSF, after a single oral dose
  time levels were measurable in both plasma and CSF: > 2 months
[6]; single oral dose 7 mg/kg
  CSF concentrations relative to plasma concentrations (fold less): 1000 fold

— article PMC6301001 (Cancer chemotherapy and pharmacology, 2015)
